Experimental data reported in ChEMBL document CHEMBL1148278 (J Med Chem, 2004).

What was measured:
[1] = target: NAD-dependent histone deacetylase SIR2 (Saccharomyces cerevisiae S288c) (UniProt P06700); assay: Sirtuin 2 inhibitory activity and was reported as minimum growth-stimulating concentration in Saccharomyces cerevisiae
Outline: (§1)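 Telomeric-silencing growth assay in S. cerevisiae UCC2210 (adh4::URA3-TEL VII-L), ca. 13 500 cells/well, in synthetic complete medium lacking uracil. Compound at 150 μM to 73 nM final, DMSO ≤2%, 30 °C for about 40–48 h. OD660 read, initial background subtracted. MGC is the concentration giving 10% of the reference maximal growth. Triplicate, ±1 SD.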

[2] = target: NAD-dependent histone deacetylase SIR2 (Saccharomyces cerevisiae S288c) (UniProt P06700); assay: In vitro inhibition of sirtuin 2 was evaluated using yeast whole cell lysates at 75 uM; values are per cent of control
[3] = target: Saccharomyces cerevisiae; assay: Toxicity against Saccharomyces cerevisiae assessed as growth inhibition in complete medium
[4] = target: NAD-dependent histone deacetylase SIR2 (Saccharomyces cerevisiae S288c) (UniProt P06700); assay: Tested for Sir2 inhibitory activity and was reported as minimum growth-stimulating concentration in Saccharomyces cerevisiae; outline: as §1
[5] = target: NAD-dependent histone deacetylase SIR2 (Saccharomyces cerevisiae S288c) (UniProt P06700); assay: Selectivity index was reported as the ratio of the MGC to IC50 value
[6] = Half-life period was determined; assay type: ADME
Outline: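 Hydrolysis followed by HPLC at 280 nm. 100 μM compound, made from 30 mM DMSO stock, in complete medium lacking uracil (pH 4.2-4.3, unadjusted). Half-life derived from the pseudo-first-order hydrolysis rate constant.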

[7] = target: NAD-dependent histone deacetylase SIR2 (Saccharomyces cerevisiae S288c) (UniProt P06700); assay: Tested for Sirtuin 2 inhibitory activity and was reported as minimum growth-stimulating concentration in Saccharomyces cerevisiae
Outline: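 Cell-based telomeric silencing read-out in yeast strain UCC2210 (Mata ppr1 adh4::URA3-TEL VII-L), about 13 500 cells per well, grown in synthetic complete medium lacking uracil. Compounds tested at 150 µM to 73 nM, with at most 2% DMSO. Incubation at 30 °C for about 40–48 h. Growth read as OD660 minus initial background. MGC is the concentration giving 10% of reference maximal growth. Triplicate, ±1 SD.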

Chain of NAD-dependent histone deacetylase SIR2 (Saccharomyces cerevisiae S288c) (P06700 whole entry): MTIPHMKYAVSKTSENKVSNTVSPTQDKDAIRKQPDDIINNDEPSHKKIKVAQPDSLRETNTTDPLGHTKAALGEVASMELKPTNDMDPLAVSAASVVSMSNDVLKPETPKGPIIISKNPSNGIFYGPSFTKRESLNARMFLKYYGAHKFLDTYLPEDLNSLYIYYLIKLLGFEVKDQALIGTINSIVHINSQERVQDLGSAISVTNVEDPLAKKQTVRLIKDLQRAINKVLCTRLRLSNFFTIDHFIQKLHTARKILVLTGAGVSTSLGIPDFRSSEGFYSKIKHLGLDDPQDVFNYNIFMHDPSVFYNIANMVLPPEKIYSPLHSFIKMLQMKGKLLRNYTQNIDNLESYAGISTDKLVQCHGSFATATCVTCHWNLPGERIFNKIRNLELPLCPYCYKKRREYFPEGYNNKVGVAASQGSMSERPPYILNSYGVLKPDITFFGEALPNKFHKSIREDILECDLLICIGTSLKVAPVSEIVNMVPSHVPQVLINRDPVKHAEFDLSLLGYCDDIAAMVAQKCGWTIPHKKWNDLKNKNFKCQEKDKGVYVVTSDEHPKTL

SMILES	MGC [1] [µM]	residual activity [2] [%]	IC50 [3] [µM]	MGC [4] [µM]	SI [5]	T1/2 [6]	half-life [6] [h]	MGC [7] [µM]
O=C1CCc2ccccc2O1	0.85	15	–	–	–	–	–	–
O=C1CCc2c(cc(O)c3ccccc23)O1	11	–	–	–	–	–	–	–
O=C1CCc2c(ccc3ccc4c(c23)CCC(=O)O4)O1	> 150	–	≥ 150	–	–	–	–	–
O=C1CCc2c(c3oc(=O)ccc3c3ccccc23)O1	–	83	≥ 150	5.1	> 29	–	–	–
O=C(COc1cccc2ccccc12)ON1C(=O)CCC1=O	> 150	–	≥ 150	–	–	–	–	–
CC(C)CC1Cc2c(ccc3ccccc23)OC1=O (configuration not stated)	> 150	–	–	–	–	–	–	–
COc1ccc2c3c(ccc2c1)OC(=O)CC3	13.8	84	73	–	5	–	–	–
O=C1CCc2c(c(O)cc3ccccc23)O1	0.69	–	111	–	161	–	–	–
OCCCc1c(O)ccc2ccccc12	> 150	88	≥ 150	–	–	–	–	–
O=C1CCc2c(ccc3c(O)cccc23)O1	16	–	≥ 150	–	> 107	–	–	–
O=C1CCc2c(ccc3ccccc23)N1	> 150	92	≥ 150	–	–	No hydrolysis obsd	–	–
O=c1ccc2ccccc2o1	–	74	–	> 150	–	–	–	–
NC(=O)CCc1c(O)ccc2ccccc12	0.79	80	125	–	158	–	–	–
O=C(O)CCc1c(O)ccc2ccccc12	> 150	87	≥ 150	–	–	–	–	–
CCOC(=O)C1Cc2c(ccc3ccccc23)OC1=O (configuration not stated)	> 150	66	≥ 150	–	–	–	–	–
COc1cccc2c3c(ccc12)OC(=O)CC3	5.5	–	–	–	–	–	–	–
O=C1CC(c2ccccc2)c2c(ccc3ccccc23)O1 (configuration not stated)	> 150	90	–	–	–	–	–	–
CC(C)(C)OC(=O)NCCOCCOc1cc2ccccc2c2c1OC(=O)CC2	6.4	–	86	–	13	–	–	–
O=C1CCc2c(ccc3c4c(ccc23)OC(=O)CC4)O1	> 150	87	–	–	–	–	–	–
COc1ccc2ccc3c(c2c1)CCC(=O)O3	> 150	–	–	–	–	–	–	–
COc1cc2ccccc2c2c1OC(=O)CC2	1.5	–	128	–	85	–	–	–

SMILES	MGC [1] [µM]	residual activity [2] [%]	IC50 [3] [µM]	MGC [4] [µM]	SI [5]	T1/2 [6]	half-life [6] [h]	MGC [7] [µM]
O=C1Cc2c(ccc3ccccc23)O1	> 150	–	59	–	–	–	12.2	–
O=C1OC(=O)c2cccc3cccc1c23	> 150	94	–	–	–	–	–	–
CC1Cc2c(ccc3ccccc23)OC1=O (configuration not stated)	5.4	94	52	–	10	–	–	–
O=C1CCc2ccc3ccccc3c2O1	2.4	87	65	–	27	–	6.9	–
O=C1CCc2c(ccc3ccccc23)O1 [SPLITOMICIN]	–	66	–	–	–	–	7.5	0.49
O=C1CCc2c(c(OCc3ccccc3)cc3ccccc23)O1	0.97	17	27	–	29	–	–	–
O=C1CCc2ccc3c(O)cccc3c2O1	21	–	≥ 150	–	> 7	–	–	–
O=C1CCc2cc3ccccc3cc2O1	15	85	≥ 150	–	10	–	–	–
COC(=O)CCc1c(O)ccc2ccccc12	5.2	75	–	–	–	–	–	–
CCN(CC)C(=O)CCc1c(O)ccc2ccccc12	> 150	88	125	–	–	–	–	–
O=c1ccc2c(ccc3ccccc32)o1	> 150	73	86	–	–	–	> 100	–
CNC(=O)CCc1c(O)ccc2ccccc12	5.8	–	≥ 150	–	> 26	–	–	–
O=C1CCc2c(ccc3ccccc23)S1	> 150	–	25	–	–	–	13	–
C=CCC1Cc2c(ccc3ccccc23)OC1=O (configuration not stated)	> 150	86	–	–	–	–	–	–
O=C1Cc2ccccc2O1	24	89	≥ 150	–	> 6	–	–	–
O=C1CCCc2c(ccc3ccccc23)O1	> 150	82	12	–	–	–	49.5	–
O=C1CCc2c(ccc3ccc(O)cc23)O1	48	–	134	–	3	–	–	–
O=C1CCc2c(ccc3cc(O)ccc23)O1	38	85	≥ 150	–	> 39	–	–	–
COc1cc2c(c3ccccc13)CCC(=O)O2	1.8	–	44	–	24	–	–	–
O=C1CCc2c(c3c(c4ccccc24)CCC(=O)O3)O1	4.9	80	89	–	18	–	–	–
O=C1CCCc2c1ccc1ccccc21	> 150	–	81	–	–	–	–	–
